Laboratory results published in article PMC6490184 (ACS infectious diseases, 2019).
“Also recorded” adds a separate entry of the source. Counter-ions that a name gives are not always drawn. Like-named read-outs stand apart in the source and are kept apart here.

Tests used:
[1] = system: E. coli expressing tetracycline destructase enzymes; experiment: Checkerboard whole cell inhibition assay; type: cell-based; conditions: co-administered with tetracycline antibiotics
[2] = Non-enzymatic stability on storage and in solution; type: physicochemical; conditions: extended solution times (overnight), LCMS
[3] = system: tetracycline destructase enzymes Tet(50), Tet(X), and Tet(X)_3; type: biochemical
Procedure, shortened: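 Enzymes expressed from pET28b(+) in E. coli BL21-Star (DE3) and Ni-NTA purified. Reactions in 100 mM TAPS pH 8.5 held 504 μM NADPH, 5.04 mM MgCl2, 25.3 μM tetracycline substrate, 0.4 μM enzyme and graded inhibitor, in triplicate. Absorbance at 380 or 400 nm was followed for 4 min. Initial velocities were plotted against log[inhibitor] and fitted by nonlinear regression for IC50. Controls: no-enzyme, no-inhibitor, no-substrate.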

Tet(X) [4] = biological target: T1, Tet(X) (Bacteroides thetaiotaomicron, UniProt Q93L51); experiment: In vitro inhibition of Tet; type: biochemical
Tet(X) [5] = biological target: T1, Tet(X); experiment: Tet; type: biochemical; conditions: decrease in 440 nm absorption band and extracted mass (LCMS)
Tet(50) [6] = biological target: T2, Tet(50) (Unknown prokaryotic organism, UniProt A0A059WYP6); experiment: In vitro inhibition of Tet; type: biochemical; conditions: degradation of tetracycline antibiotics by soil-derived Tet(50)
Procedure, shortened: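 Ni-NTA-purified enzyme, dialysed into 50 mM K2HPO4 pH 8.0, 150 mM NaCl, 1 mM DTT. A380 or A400 followed continuously for 4 min. No-enzyme control was set to 1 × 10^15 inhibitor, no-inhibitor control to 1 × 10^−15. No-substrate controls were also run.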

Tet(50) [7] = biological target: T2, Tet(50); experiment: Exposure of aDem to Tet; type: biochemical; conditions: Tet(50) with NADPH, no tetracycline, LCMS
[8] = system: E. coli expressing Tet(X); experiment: Whole cell resistance of E. coli expressing Tet; type: cell-based
[9] = apparent IC50, Tet(X)-mediated degradation of tigecycline

Row | SMILES | whole cell inhibition / rescue of tetracycline activity [1] | non-enzymatic degradation in solution [2] | in vitro destructase inhibitory activity [3] | IC50 (Tet(X) [4]; [9]) | other results
1 | Cc1c2c(c(O)c3c(O)c(Br)ccc13)C(=O)[C@]1(O)C(=O)C(C(N)=O)=C(O)[C@@H](N(C)C)[C@@H]1C2.Cl [9-Br-aTc, (4S,4aS,12aS)-9-bromo-4-(dimethylamino)-3,10,11,12a-tetrahydroxy-6-methyl-1,12-dioxo-1,4,4a,5,12,12a-hexahydrotetracene-2-carboxamide hydrochloride] | limited activity | some non-enzymatic degradation | potent in vitro destructase inhibitory activity |  | 
2 | Cc1c2c(c(O)c3c(O)cccc13)C(=O)[C@]1(O)C(=O)C(C(N)=O)=C(O)[C@@H](N(C)C)[C@@H]1C2 [aTc, anhydrotetracycline, reference compound] | performs well |  |  |  | IC50 (Tet(X) [4]): 400 to 1500 nM; enzymatic degradation by Tet(X) (Tet(X) [5]): substrate for Tet(X); inhibition model ([3]; Lineweaver-Burk plots, degradation of tetracycline): mixed competitive/non-competitive inhibition model
3 | CN(C)[C@@H]1C(O)=C(C(N)=O)C(=O)[C@@]2(O)C(=O)c3c(cc4c(Cl)ccc(O)c4c3O)C[C@@H]12.Cl [aDem, (4S,4aS,12aS)-7-chloro-4-(dimethylamino)-3,10,11,12a-tetrahydroxy-1,12-dioxo-1,4,4a,5,12,12a-hexahydrotetracene-2-carboxamide hydrochloride] | rescues tetracycline activity |  |  | 400 to 1500 nM | IC50 (Tet(X) [4]; apparent IC50, Tet(X)-mediated degradation of tetracycline antibiotics (tetracycline, demeclocycline)): 1000 to 4000 nM; in vitro inhibitory activity against enzymatic degradation by Tet(50) (Tet(50) [6]): performed poorly; in vitro inhibitory activity against enzymatic degradation by Tet(50) (Tet(50) [6]; listed as 7): poor in vitro inhibitory activity; decrease in extracted mass over time (Tet(50) [7]): no measurable decrease
4 | CN(C)c1cc(NC(=O)CNC(C)(C)C)c(O)c2c1C[C@H]1C[C@H]3[C@H](N(C)C)C(O)=C(C(N)=O)C(=O)[C@@]3(O)C(O)=C1C2=O [tigecycline] |  |  |  |  | resistance, increase over empty vector controls [8]: 2 fold
5 | Cc1c2c(c(O)c3c(O)ccc(I)c13)C(=O)[C@]1(O)C(=O)C(C(N)=O)=C(O)[C@@H](N(C)C)[C@@H]1C2.Cl [7-I-aTc, (4S,4aS,12aS)-4-(dimethylamino)-3,10,11,12a-tetrahydroxy-7-iodo-6-methyl-1,12-dioxo-1,4,4a,5,12,12a-hexahydrotetracene-2-carboxamide hydrochloride] | limited activity; also recorded: no inhibitory activity | non-enzymatic degradation of 7-I-aTc in solution was observed; also recorded: some non-enzymatic degradation | potent in vitro destructase inhibitory activity |  | 
6 | Cc1c2c(c(O)c3c(O)ccc(Cl)c13)C(=O)[C@]1(O)C(=O)C(C(N)=O)=C(O)[C@@H](N(C)C)[C@@H]1C2 [aCTc, (4S,4aS,12aS)-7-chloro-4-(dimethylamino)-3,10,11,12a-tetrahydroxy-6-methyl-1,12-dioxo-1,4,4a,5,12,12a-hexahydrotetracene-2-carboxamide hydrochloride] |  |  |  | 400 to 1500 nM | 
